Test results from PubChem BioAssay.
Results filed as inconclusive are left out.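 How the source made its calls, unless noted: active means viability at or below 27.92% in each of two runs, the all-compound median minus 4 SD; inconclusive means no clear call, values can overlap the other calls; inactive means the rest.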

Legend:
[1] = OD615 S. cerevisiae growth inhibition, permissive medium, pilot counter-assay, permissive growth control for S. cerevisiae lifespan shortening project (AID 705;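 active means growth inhibition above 25% in both replicates, a cutoff set 3 SD above the mean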); settings: OD615, 24 h, at 10 µM, active compounds read high
How it was run: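 System – S. cerevisiae with engineered DeaD lifespan system · Buffer or medium – SC raffinose/galactose permissive medium · Schedule – cells pre-grown 4 h, then 24 h compound exposure, 30 °C humidified · Technique – culture turbidity as optical density at 615 nm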

[2] = Restrictive medium S. cerevisiae growth inhibition, OD615, pilot screen of yeast lifespan reduction project, restrictive growth control (AID 706;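 active means growth inhibition above a set limit, 3 SD over mean compound inhibition, in both replicates, cut at about 43% in these data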;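 further: modified DeaD lifespan yeast strain shifted to restrictive glucose medium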); settings: OD615, 48 h, at 10 µM, active compounds read high
How it was run: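 Material: engineered S. cerevisiae DeaD strain / Medium: glucose-based CSMM-D restrictive medium / Compound: single dose of 10 µM compound final, 0.25% DMSO / Timing: 4 h pre-incubation, 48 h exposure at 30 °C / Technique: OD615 absorbance reading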

[3] = viability gain of MRP-1-high H69AR cells under doxorubicin, pilot screen, MRP-1 activator project, CellTiter-Glo, duplicate (AID 807;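 active means viability increase at or above a cutoff of the median across tested compounds plus 3 SD, cut at about 8.5% in these data, passing the limit was not always enough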;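 further: compound pretreatment 18-22 h then 72 h combined with doxorubicin; 0% = doxorubicin alone and 100% = vehicle without doxorubicin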); settings: H69AR viability with doxorubicin, CellTiter-Glo luminescence; at 10 µM; active compounds read high
[4] = growth suppression of beta-catenin knockout HCT116, pilot screen, human colon tumor cells (AID 823;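 active means cell viability at or below a set limit in both duplicate runs, the limit being the all-compound median minus 4 SD, cut at about 23% in these data, passing the limit was not always enough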;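 further: 0% = wells killed by 20 µM Hyamine and 100% = untreated DMSO cell wells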); settings: CellTiter-Glo, 60 h, at 10 µM, active compounds read low
[5] = growth suppression of PTEN-deleted HCT116, pilot screen, cell-based, HCT116 clonal line, CellTiter-Glo (AID 824); settings: 60 h, at 10 µM, active compounds read low;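 further: 0% = 20 µM Hyamine control and 100% = vehicle cell control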
[6] = inhibitors of the yeast RAM network, pilot screen, dse1pr::URA3 reporter, 5-FOA selection (AID 869;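 active means inhibition over a set limit, the all-compound mean plus 3 SD, in both replicate runs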;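 further: 0% = DMSO wells with no growth and 100% = 10 µM 1-NA-PP1 with full growth; RAM network block rescues cells from 5-FOA so hits raise OD615 growth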); settings: S. cerevisiae dse1pr::URA3 5-FOA growth, OD615, 2 d; at 10 µM; active compounds read high; strain carries analog-sensitive mutant Cbk1 kinase
[7] = RAM signaling pathway blockade in yeast – S. cerevisiae, Pdr1DBD-CYC8 efflux-inhibited sensitized strain, primary screen (AID 1298;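 active means RAM network inhibition above 8.4% in each of two replicates, 3 SD over the compound average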;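 further: 0% = DMSO untreated cells without growth and 100% = 10 µM 1-NA-PP1 full growth; higher means more yeast growth rescued from 5-FOA killing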); settings: S. cerevisiae cbk1-as DSE1-URA3 strain, 5-FOA growth OD615, 2 d; at 50 µM; active compounds read high

COc1ccc(CSc2nncn2N)cc1Br
inactive: growth inhibition [1] 8.95% | growth inhibition [2] 5.08% | viability increase [3] -2.01% | viability [4] 101% | viability [5] 90.8% | inhibition [6] 1.08% | RAM network inhibition [7] 0.88%

CCOC(=O)N1CCC(N2C(=O)c3ccc(C(=O)NCc4ccc(F)cc4)cc3C2=O)CC1
inactive: growth inhibition [1] -0.31% | growth inhibition [2] -4.59% | viability increase [3] -1.21% | viability [4] 98.1% | viability [5] 100% | inhibition [6] 3.25% | RAM network inhibition [7] 8.97%

CCN(CC)c1ccc(C=Nc2ccc(C#N)cc2)c(O)c1
inactive: growth inhibition [1] -18.8% | growth inhibition [2] -19.5% | viability increase [3] -0.93% | viability [4] 99.4% | viability [5] 96.3% | inhibition [6] 1.43% | RAM network inhibition [7] 5.13%

O=C(c1cccc(S(=O)(=O)N2CCOCC2)c1)N1CCOCC1
inactive: growth inhibition [1] -3.56% | growth inhibition [2] -5.11% | viability increase [3] -0.71% | viability [4] 101% | viability [5] 97.9% | inhibition [6] 0.835% | RAM network inhibition [7] 1.18%

O=c1oc2ccccc2n1CCCOc1ccccc1
inactive: growth inhibition [1] 1.24% | growth inhibition [2] -1.04% | viability increase [3] 1.28% | viability [4] 98.1% | viability [5] 96.5% | inhibition [6] 2.02% | RAM network inhibition [7] 1.62%

O=S(=O)(NC1c2cccc3cccc(c23)C1N1CCNCC1)c1ccccc1 (stereo unspecified)
inactive: growth inhibition [1] -10.4% | growth inhibition [2] -14.2% | viability increase [3] -5.27% | viability [4] 68% | viability [5] 74.8% | inhibition [6] 1.62% | RAM network inhibition [7] 2.72%

N#Cc1ccc(Oc2cccnc2)cc1C#N
inactive: growth inhibition [1] -13.5% | growth inhibition [2] -20.4% | viability increase [3] -0.76% | viability [4] 100% | viability [5] 97.5% | inhibition [6] 1.49% | RAM network inhibition [7] 2.79%

COC(=O)c1cc(NC2c3ccccc3C(=O)N2c2ccc(Cl)cn2)cc(C(=O)OC)c1 (stereo unspecified)
inactive: growth inhibition [1] -20.1% | growth inhibition [2] -16.2% | viability increase [3] 0.19% | viability [4] 71.2% | viability [5] 64.4% | inhibition [6] 1.5% | RAM network inhibition [7] 4.41%

CC(=O)Nc1nnc(SCC(=O)NC(C)(C)C)s1
inactive: growth inhibition [1] -6.89% | growth inhibition [2] 1.67% | viability increase [3] -0.33% | viability [4] 94.8% | viability [5] 98.8% | inhibition [6] 1.88% | RAM network inhibition [7] 0.36%

O=C(NCC1CCCO1)c1ccc2nc(N3CCCCC3)sc2c1 (stereo unspecified)
inactive: growth inhibition [1] -2.59% | growth inhibition [2] -4.53% | viability increase [3] -0.46% | viability [4] 102% | viability [5] 96.8% | inhibition [6] 2.37% | RAM network inhibition [7] 1.03%

CCCOc1ccc(C(=O)NCc2ccco2)cc1
inactive: growth inhibition [1] -13.1% | growth inhibition [2] -4.49% | viability increase [3] -1.42% | viability [4] 98% | viability [5] 93.5% | inhibition [6] 0.43% | RAM network inhibition [7] 2.65%

O=C(CN1CC(c2ccccc2)CC1=O)Nc1ccc2c(c1)OCO2 (stereo unspecified)
inactive: growth inhibition [1] -7.38% | growth inhibition [2] 0.29% | viability increase [3] -1.16% | viability [4] 98% | viability [5] 101% | inhibition [6] 0.205% | RAM network inhibition [7] 1.31%

COc1ccc(CCNC(=O)c2c(O)c3c([nH]c2=O)CCCC3)cc1
inactive: growth inhibition [1] -0.92% | growth inhibition [2] -15.2% | viability increase [3] -0.72% | viability [4] 97.1% | viability [5] 90% | inhibition [6] 1.77% | RAM network inhibition [7] 4.09%

CCc1nnc(NC(=O)c2cccs2)s1
inactive: growth inhibition [1] -21.3% | growth inhibition [2] -3.98% | viability increase [3] 2.17% | viability [4] 102% | viability [5] 90.1% | inhibition [6] 1.29% | RAM network inhibition [7] 0.32%

CCN1CCN(c2ncnc3c2cnn3-c2ccccc2)CC1
inactive: growth inhibition [1] -13.8% | growth inhibition [2] -7.68% | viability increase [3] 1.69% | viability [4] 102% | viability [5] 89.8% | inhibition [6] 1.7% | RAM network inhibition [7] 2.03%

Cn1c(=O)c2c(nc(CN3CCN(Cc4ccccc4)CC3)n2Cc2ccccc2)n(C)c1=O
inactive: growth inhibition [1] -6.72% | growth inhibition [2] -11.8% | viability increase [3] -0.85% | viability [4] 85.6% | viability [5] 88% | inhibition [6] 2.02% | RAM network inhibition [7] -0.01%

COc1cccc(-n2c(Cc3cc(=O)[nH]c(=O)[nH]3)nnc2SCC(=O)N2CCCCC2)c1
inactive: growth inhibition [1] -2.5% | growth inhibition [2] -0.925% | viability increase [3] -1.49% | viability [4] 112% | viability [5] 96.8% | inhibition [6] 1.77% | RAM network inhibition [7] 5.28%

CCN1CCN(c2cc(C)c3cc(NC(=O)c4cnccn4)ccc3n2)CC1
inactive: growth inhibition [1] -11.2% | growth inhibition [2] 1.29% | viability increase [3] -3.82% | viability [4] 84.5% | viability [5] 89.5% | inhibition [6] -0.02% | RAM network inhibition [7] -0.42%
